Reference: ChEMBL document CHEMBL1125644, “A new class of calcium antagonists. 2. Synthesis and biological activity of 11-[[4-[4-(4-fluorophenyl)-1-piperazinyl]butyryl]amino]-6,11- dihydrodibenzo[b,e]-thiepin maleate and related compounds” (J Med Chem, 1991)
The source made the active and inactive calls. No cut-off for these calls is given here.

Experiments:
Rattus norvegicus [1] = species: Rattus norvegicus; test: Inhibition of calcium activation was assessed against calcium-induced constriction of potassium-depolarized rat aorta (Negative logarithm of the molar concentration); type: functional, organism-based; details: read-out: pA2 (converted)
Rattus norvegicus [2] = test: Preventive effect of compound was measured on methacholine-induced ST elevation in anesthetized rats at 1 mg/kg iv dose without test compound; type: functional
Summary of the method: (§1)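 Male Sprague-Dawley rats (~500 g), pentobarbital 60 mg/kg ip. Methacholine 8 μg/kg bolus via carotid cannula near aortic valve into coronary ostia, before, at 0.5 min and every 5 min after iv compound (femoral vein; vehicle 5% ethanol in saline). Lead II ECG ST amplitude; mean ± SE, n=5; paired Student's t-test.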

Rattus norvegicus [3] = test: Preventive effect of compound was measured on methacholine-induced ST elevation in anesthetized rats at 0.1 mg/kg iv dose without test compound; type: functional; summary of the method: as §1
Rattus norvegicus [4] = test: Preventive effect of compound was measured on vasopressin-induced ST depression rats at 10 mg/kg po dose after 2 hr of administration; +=Differ from control value; type: functional, organism-based; parameters: dose 10 mg/kg
Summary of the method: (§2)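 Male Donryu rats (150-220 g), pentobarbital 60 mg/kg ip. Compound in 0.5% tragacanth given orally; vasopressin 0.2 IU/kg iv via femoral vein cannula. Lead II ECG ST depression measured every 30 s for 5 min after vasopressin. 10-20 experiments; + means p < 0.05 vs control, - not significant.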

Rattus norvegicus [5] = species: Rattus norvegicus; test: inhibitory effect of compound on contraction induced by high potassium in isolated rat aorta; type: functional
Summary of the method: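 Isolated rat aortic strips contracted with high potassium; compound added 30 min before measurement.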

Rattus norvegicus [6] = test: Preventive effect of compound was measured on methacholine-induced ST elevation in anesthetized rats at 1 mg/kg iv dose with test compound (0-90 min); type: functional; summary of the method: as §1
Rattus norvegicus [7] = test: Preventive effect of compound was measured on vasopressin-induced ST depression rats at 3 mg/kg po dose after 1 hr of administration; -=No significance; type: functional, organism-based; parameters: dose 3 mg/kg; summary of the method: as §2
Rattus norvegicus [8] = species: Rattus norvegicus; test: Inhibitory effect of compound on calcium influx by high potassium in isolated rat aorta; type: functional
Summary of the method: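 Rat aortic strips; compound present 30 min before and during 45Ca incubation under high potassium. Strips then washed 60 min at 4 °C in La-substituted solution (73.8 mM LaCl3, 5.5 mM glucose, 24 mM Tris), dissolved in toluene at 40 °C, counted by liquid scintillation; expressed as apparent tissue 45Ca content (mmol/kg wet wt).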

Rattus norvegicus [9] = test: Preventive effect of compound was measured on methacholine-induced ST elevation in anesthetized rats at 0.1 mg/kg iv dose with test compound (0-90 min); type: functional; summary of the method: as §1
Rattus norvegicus [10] = test: Preventive effect of compound was measured on vasopressin-induced ST depression rats at 30 mg/kg po dose after 1 hr of administration; +=Differ from control value; type: functional, organism-based; parameters: dose 30 mg/kg; summary of the method: as §2
Rattus norvegicus [11] = test: Preventive effect of compound was measured on vasopressin-induced ST depression rats at 30 mg/kg po dose after 7 hr of administration; -=No significance; type: functional, organism-based; parameters: dose 30 mg/kg; summary of the method: as §2
Rattus norvegicus [12] = test: Preventive effect of compound was measured on methacholine-induced ST elevation in anesthetized rats at 0.3 mg/kg iv dose with test compound (0-90 min); type: functional; summary of the method: as §1
Rattus norvegicus [13] = test: Preventive effect of compound was measured on vasopressin-induced ST depression rats at 10 mg/kg po dose after 1 hr of administration; +=Differ from control value; type: functional, organism-based; parameters: dose 10 mg/kg; summary of the method: as §2
Rattus norvegicus [14] = test: Preventive effect of compound was measured on vasopressin-induced ST depression rats at 30 mg/kg po dose after 3h of administration; +=Differ from control value; type: functional, organism-based; parameters: dose 30 mg/kg; summary of the method: as §2
Rattus norvegicus [15] = test: Preventive effect of compound was measured on vasopressin-induced ST depression rats at 10 mg/kg po dose after 3h of administration; -=No significance; type: functional, organism-based; parameters: dose 10 mg/kg; summary of the method: as §2
Rattus norvegicus [16] = species: Rattus norvegicus; test: Inhibitory effect of compound on contraction induced by high potassium in isolated rat aorta; type: functional
Summary of the method: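 Std-Wistar rat thoracic aorta spiral strips (3–4 mm × ~30 mm) under 1.0 g tension in Krebs-bicarbonate, 95% O2/5% CO2, 37 °C, depolarized; isometric contraction to Ca2+ recorded.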

Rattus norvegicus [17] = test: Preventive effect of compound was measured on methacholine-induced ST elevation in anesthetized rats at 0.3 mg/kg iv dose without test compound; type: functional; summary of the method: as §1
Rattus norvegicus [18] = test: Preventive effect of compound was measured on vasopressin-induced ST depression rats at 10 mg/kg po dose after 3h of administration; +=Differ from control value; type: functional, organism-based; parameters: dose 10 mg/kg; summary of the method: as §2
Rattus norvegicus [19] = test: Preventive effect of compound was measured on vasopressin-induced ST depression rats at 3 mg/kg po dose after 1 hr of administration; +=Differ from control value; type: functional, organism-based; parameters: dose 3 mg/kg; summary of the method: as §2
Rattus norvegicus [20] = test: Preventive effect of compound was measured on vasopressin-induced ST depression rats at 30 mg/kg po dose after 7 hr of administration; +=Differ from control value; type: functional, organism-based; parameters: dose 30 mg/kg; summary of the method: as §2

Structure (SMILES) | Kb (Rattus norvegicus [1]) [nM] | further results
O=C(CCCN1CCN(c2ccc([N+](=O)[O-])cc2)CC1)NC1c2ccccc2CSc2ccccc21 (stereo not drawn) | 7.94 | 
O=C(CCCN1CCN(CCCc2ccccc2)CC1)NC1c2ccccc2CSc2ccccc21 (stereo not drawn) | 12.3 | 
O=C(CCCN1CCN(C(=O)c2ccccc2)CC1)NC1c2ccccc2C=Cc2ccccc21 | 20.9 | 
O=C(CCCN1CCN(c2ccc(Cl)cc2)CC1)NC1c2ccccc2CSc2ccccc21 (stereo not drawn) | 2.82 | 
O=C(CCCN1CCN(c2ccc(F)cc2)CC1)NC1c2ccccc2CCc2ccccc21 | 9.33 | 
O=C(CCCN1CCN(S(=O)(=O)Oc2ccccc2)CC1)NC1c2ccccc2CSc2ccccc21 (stereo not drawn) | 10.5 | 
COc1cccc(N2CCN(CCCC(=O)NC3c4ccccc4C=Cc4ccccc43)CC2)c1 | 5.37 | 
O=C(CCCN1CCN(c2ccc(F)cc2)CC1)NC1c2ccccc2COc2ccccc21 (stereo not drawn) | 33.1 | 
O=C(CCN1CCN(c2ccc(F)cc2)CC1)NC1c2ccccc2C=Cc2ccccc21 | 2.75 | 
COc1ccc([C@@H]2Sc3ccccc3N(CCN(C)C)C(=O)[C@@H]2OC(C)=O)cc1 [DILTIAZEM] |  | Activity (Rattus norvegicus [2]): 0.223 delta mV; Activity (Rattus norvegicus [3]): 0.227 delta mV; Activity (Rattus norvegicus [4]): Active; IC50 (Rattus norvegicus [5]): 203 nM; Activity (Rattus norvegicus [6]): 0.091 delta mV; Activity (Rattus norvegicus [7]): inactive; IC50 (Rattus norvegicus [8]): 352 nM; Activity (Rattus norvegicus [9]): 0.148 delta mV; Activity (Rattus norvegicus [10]): Active; Activity (Rattus norvegicus [11]): inactive; Activity (Rattus norvegicus [12]): 0.059 delta mV; Activity (Rattus norvegicus [13]): Active; Activity (Rattus norvegicus [14]): Active; Activity (Rattus norvegicus [15]): inactive
O=C(CCCN1CCN(Cc2ccccc2)CC1)NC1c2ccccc2C=Cc2ccccc21 | 6.03 | 
O=C(CCCN1CCN(c2ccccc2F)CC1)NC1c2ccccc2C=Cc2ccccc21 | 3.47 | 
COC(=O)C1=C(C)NC(C)=C(C(=O)OC)C1c1ccccc1[N+](=O)[O-] [NIFEDIPINE] |  | IC50 (Rattus norvegicus [16]): 2 nM; IC50 (Rattus norvegicus [8]): 4 nM
O=C(CCCN1CCN(C/C=C/c2ccccc2)CC1)NC1c2ccccc2CSc2ccccc21 (stereo not drawn) | 7.59 | 
O=C(CCCCN1CCN(c2ccc(F)cc2)CC1)NC1c2ccccc2CSc2ccccc21 (stereo not drawn) | 3.47 | 
COc1ccc(N2CCN(CCCC(=O)NC3c4ccccc4C=Cc4ccccc43)CC2)cc1OC | 5.01 | 
O=C(CCCN1CCN(Cc2ccccc2)CC1)NC1c2ccccc2CSc2ccccc21 (stereo not drawn) | 2.88 | 
O=C(CCCN1CCN(c2ccc(F)cc2)CC1)NC1c2ccccc2Sc2ccccc21 | 10.5 | 

Structure (SMILES) | Kb (Rattus norvegicus [1]) [nM] | further results
O=C(CCCN1CCN(c2ccc(F)cc2)CC1)NC1c2ccccc2CSc2ccccc21.O=C(O)/C=C\C(=O)O (stereo not drawn) [MONATEPIL MALEATE] | 1.95 | Activity (Rattus norvegicus [2]): 0.241 delta mV; Activity (Rattus norvegicus [3]): 0.198 delta mV; Activity (Rattus norvegicus [17]): 0.203 delta mV; Activity (Rattus norvegicus [4]): Differ from control value; IC50 (Rattus norvegicus [5]): 21 nM; Activity (Rattus norvegicus [6]): 0.088 delta mV; IC50 (Rattus norvegicus [8]): 16 nM; Activity (Rattus norvegicus [10]): Differ from control value; Activity (Rattus norvegicus [12]): 0.093 delta mV; Activity (Rattus norvegicus [13]): Differ from control value; Activity (Rattus norvegicus [18]): Differ from control value; Activity (Rattus norvegicus [19]): Differ from control value; Activity (Rattus norvegicus [20]): Differ from control value
O=C(CCN1CCN(c2ccc(F)cc2)CC1)NC1c2ccccc2CSc2ccccc21 (stereo not drawn) | 2.82 | 
O=C(CCCN1CCN(CCc2ccccc2)CC1)NC1c2ccccc2C=Cc2ccccc21 | 8.91 | 
O=C(CCCN1CCN(c2ccc(F)cc2)CC1)NC1c2ccccc2C=Cc2ccccc21.O=C(O)/C=C\C(=O)O | 1.05 | Activity (Rattus norvegicus [2]): 0.224 delta mV; Activity (Rattus norvegicus [3]): 0.165 delta mV; Activity (Rattus norvegicus [17]): 0.188 delta mV; Activity (Rattus norvegicus [6]): 0.083 delta mV; Activity (Rattus norvegicus [12]): 0.042 delta mV
O=C(CCCN1CCN(C(=O)Oc2ccccc2)CC1)NC1c2ccccc2CSc2ccccc21 (stereo not drawn) | 13.2 | 
O=C(CCCN1CCN(CC(=O)c2ccccc2)CC1)NC1c2ccccc2CSc2ccccc21 (stereo not drawn) | 15.5 | 
O=C(CCCN1CCN(c2ccc(F)cc2)CC1)NC1c2ccccc2-c2ccccc21 | 69.2 | 
Cc1ccc(N2CCN(CCCC(=O)NC3c4ccccc4CSc4ccccc43)CC2)cc1 (stereo not drawn) | 3.31 | 
O=C(CCCN1CCN(C/C=C/c2ccccc2)CC1)NC1c2ccccc2C=Cc2ccccc21 | 30.9 | 
COc1ccc(CCN(C)CCCC(C#N)(c2ccc(OC)c(OC)c2)C(C)C)cc1OC (stereo not drawn) | 6.92 | 
O=C(CCCN1CCN(c2ccc(F)cc2)CC1)NC1c2ccccc2Oc2ccccc21 | 69.2 | 
O=C(CCCN1CCN(c2ccccc2F)CC1)NC1c2ccccc2CSc2ccccc21 (stereo not drawn) | 3.24 | 
O=C(CCCN1CCN(c2ccccc2)CC1)NC1c2ccccc2C=Cc2ccccc21 | 3.72 | 
O=C(CCCN1CCN(C(=O)c2ccccc2)CC1)NC1c2ccccc2CSc2ccccc21 (stereo not drawn) | 36.3 | 
COc1ccc(N2CCN(CCCC(=O)NC3c4ccccc4CSc4ccccc43)CC2)cc1 (stereo not drawn) | 3.39 | 
O=C(CCCN1CCN(c2ccccc2)CC1)NC1c2ccccc2CSc2ccccc21 (stereo not drawn) | 1.74 | 
O=C(CCCN1CCN(c2ccc(C(F)(F)F)cc2)CC1)NC1c2ccccc2C=Cc2ccccc21 | 2.09 | 
O=C(CCCCN1CCN(c2ccc(F)cc2)CC1)NC1c2ccccc2C=Cc2ccccc21 | 4.47 | 
